Assay results from paper PMC8904266 (Drug Design, Development and Therapy, 2022).
“And” between values parts separate entries of the source, which are not always exact repeats. Equal values may be shown once.

Legend:
WISH normal cell line = experiment: Cytotoxic effect against normal cell line; assay type: cell-based; settings: read-out: IC50 WISH
[1] = test system: Caco-2 colon cancer cells; experiment: In vitro antitumor MTT assay, Caco-2; assay type: cell-based, human; settings: Homo sapiens, Caco-2, 24 h, read-out: IC50 Caco-2
Outline: (§1)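 ATCC cell lines grown in RPMI-1640 with 10% FBS, penicillin/streptomycin, at 37 °C and 5% CO2. Seeded at 1.0×10^4 cells/well for 48 h, then treated 24 h with a range of test compound concentrations. MTT (5 mg/mL solution) added for 4 h; formazan dissolved in DMSO and read at 570 nm. IC50 from percent viability; mean ± S.D. of three separate experiments.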

MDA breast cancer cells = experiment: In vitro antitumor MTT assay, MDA; assay type: cell-based, human; settings: for IC50: Homo sapiens, 24 h, read-out: IC50 MDA; for selectivity index to MDA: WISH versus MDA
Outline: as §1

A549 lung cancer cells = experiment: In vitro antitumor MTT assay, A549; assay type: cell-based, human; settings: for IC50: Homo sapiens, A549, 24 h, read-out: IC50 A549; for selectivity index to A549: WISH versus A549
Outline: as §1

HepG-2 hepatoma cells = experiment: In vitro antitumor MTT assay, HepG-2; assay type: cell-based, human; settings: for selectivity index to HepG-2: WISH versus HepG-2; for IC50: read-out: IC50 HepG-2, MTT, 24 h treatment, mean of three experiments
Outline: as §1

[2] = In vitro antitumor MTT assay, Caco-2; assay type: cell-based, human; settings: human, Caco-2
Outline: as §1

VEGFR-2 kinase = VEGFR-2 kinase (Homo sapiens, UniProt P35968); experiment: biochemical; settings: VEGFR-2, IC50, VEGFR-2 Kinase Assay Kit (BPS-Bioscience), luminescence
p53 = experiment: Western blot analysis, p53; assay type: cell-based, human; settings: 48 h
Outline: (§2)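 HepG-2 treated 48 h with 9.52 µM test compound or DMSO control. Lysed at pH 7.4 (Tris, EDTA, EGTA, NaCl, NP-40, Triton X-100, protease/phosphatase inhibitors), freeze-thawed at −80 °C, sonicated and centrifuged. 30 µg protein run on SDS-PAGE and blotted to PVDF. Primary antibody 1:1000 overnight at 4 °C; HRP secondary 1:2000. ECL detection; bands normalized to β-actin, control set to 1; mean ± SEM, n=3.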

BAX/Bcl-2 ratio = experiment: Western blot analysis, BAX/Bcl-2 ratio; assay type: cell-based, human; settings: HepG-2, 9.52 µM, 48 h
Outline: as §2

HepG-2 cells [3] = experiment: Annexin V-FITC/PI apoptosis assay; assay type: cell-based, human
Outline: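 HepG-2 cells seeded and incubated 24 h, then exposed to test compound at 9.52 µM. Harvested cells washed 3× in PBS, […] double-stained with Annexin V-FITC/propidium iodide for 20 min in the dark. Early/late apoptotic and necrotic fractions measured by flow cytometry. Mean ± SEM of 3 experiments; unpaired t-test versus untreated control.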

HepG-2 cells [4] = experiment: Cell cycle analysis; assay type: cell-based, human; settings: HepG-2, 9.52 µM, 48 h
BAX = experiment: Western blot analysis, BAX; assay type: cell-based, human; settings: HepG-2, 9.52 µM, 48 h
Outline: as §2

caspase-3 = experiment: Western blot analysis, caspase-3; assay type: cell-based, human; settings: HepG-2, 9.52 µM, 48 h
Outline: as §2

Bcl-2 = experiment: Western blot analysis, Bcl-2; assay type: cell-based, human; settings: HepG-2, 9.52 µM, 48 h
Outline: as §2

VEGFR-2 kinase, sequence (P35968 20-1356): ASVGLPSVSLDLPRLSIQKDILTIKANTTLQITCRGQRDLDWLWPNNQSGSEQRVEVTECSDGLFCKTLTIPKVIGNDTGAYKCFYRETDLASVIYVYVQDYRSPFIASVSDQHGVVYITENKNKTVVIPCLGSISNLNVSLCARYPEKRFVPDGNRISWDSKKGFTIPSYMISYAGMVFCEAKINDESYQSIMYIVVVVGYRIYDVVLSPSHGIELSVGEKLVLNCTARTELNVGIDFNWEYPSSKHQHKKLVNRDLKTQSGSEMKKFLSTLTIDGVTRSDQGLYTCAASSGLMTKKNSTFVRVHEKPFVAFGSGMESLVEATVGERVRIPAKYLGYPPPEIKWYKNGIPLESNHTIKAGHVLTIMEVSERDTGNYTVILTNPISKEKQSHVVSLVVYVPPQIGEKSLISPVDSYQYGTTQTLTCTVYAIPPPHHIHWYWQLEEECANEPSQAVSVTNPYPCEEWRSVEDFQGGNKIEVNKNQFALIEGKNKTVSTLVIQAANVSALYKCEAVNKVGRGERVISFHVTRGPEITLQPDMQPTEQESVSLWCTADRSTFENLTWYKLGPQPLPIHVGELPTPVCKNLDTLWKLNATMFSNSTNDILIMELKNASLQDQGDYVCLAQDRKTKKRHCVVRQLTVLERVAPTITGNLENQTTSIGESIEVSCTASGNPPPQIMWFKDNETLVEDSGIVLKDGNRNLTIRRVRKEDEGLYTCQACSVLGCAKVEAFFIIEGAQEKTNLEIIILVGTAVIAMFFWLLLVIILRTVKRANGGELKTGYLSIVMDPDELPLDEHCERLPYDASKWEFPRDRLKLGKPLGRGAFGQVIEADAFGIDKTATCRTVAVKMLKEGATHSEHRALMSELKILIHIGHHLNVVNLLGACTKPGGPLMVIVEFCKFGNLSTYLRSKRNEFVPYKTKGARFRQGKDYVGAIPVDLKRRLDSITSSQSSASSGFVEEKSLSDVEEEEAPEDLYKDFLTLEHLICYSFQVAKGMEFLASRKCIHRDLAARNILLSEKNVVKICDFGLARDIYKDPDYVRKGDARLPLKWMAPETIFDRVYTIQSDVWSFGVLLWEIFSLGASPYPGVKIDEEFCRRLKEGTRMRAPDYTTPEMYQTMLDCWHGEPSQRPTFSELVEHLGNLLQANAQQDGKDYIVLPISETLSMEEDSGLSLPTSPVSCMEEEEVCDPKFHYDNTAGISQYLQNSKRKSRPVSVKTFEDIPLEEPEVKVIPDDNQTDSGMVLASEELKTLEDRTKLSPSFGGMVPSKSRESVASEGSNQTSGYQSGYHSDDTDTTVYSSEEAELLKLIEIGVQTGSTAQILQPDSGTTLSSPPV

## O=C(CN1CCN(c2nc3ccccc3nc2Cl)CC1)Nc1ccccc1 [Compound 10a, 2-(4-(3-chloroquinoxalin-2-yl)piperazin-1-yl)-N-phenylacetamide]
WISH normal cell line
  IC50: 30.5 µM
[1]
  IC50: 14.2 µM
MDA breast cancer cells
  IC50: 14.4 µM
A549 lung cancer cells
  IC50: 9.03 µM

## COc1ccc(NC(=O)CN2CCN(c3nc4ccccc4nc3Cl)CC2)cc1 [Compound 10b, 2-(4-(3-chloroquinoxalin-2-yl)piperazin-1-yl)-N-(4-methoxyphenyl)acetamide]
WISH normal cell line
  IC50: 45.7 µM
[1]
  IC50: 14.6 µM
MDA breast cancer cells
  IC50: 11.6 µM
A549 lung cancer cells
  IC50: 6.48 µM

## O=C(CN1CCN(c2nc3ccccc3nc2Cl)CC1)Nc1ccc(Cl)cc1 [Compound 10c, N-(4-chlorophenyl)-2-(4-(3-chloroquinoxalin-2-yl)piperazin-1-yl)acetamide]
WISH normal cell line
  IC50: 48 µM
[1]
  IC50: 9.42 µM
MDA breast cancer cells
  IC50: 11.3 µM
A549 lung cancer cells
  IC50: 9.57 µM

## O=C(CN1CCN(c2nc3ccccc3nc2Cl)CC1)Nc1ccc(F)cc1 [Compound 10d, 2-(4-(3-chloroquinoxalin-2-yl)piperazin-1-yl)-N-(4-fluorophenyl)acetamide]
WISH normal cell line
  IC50: 82.2 µM
[1]
  IC50: 32.8 µM
MDA breast cancer cells
  IC50: 16.6 µM
A549 lung cancer cells
  IC50: 10.9 µM

## Cc1ccc(NC(=O)CN2CCN(c3nc4ccccc4nc3Cl)CC2)cc1 [Compound 10e, 2-(4-(3-chloroquinoxalin-2-yl)piperazin-1-yl)-N-(p-tolyl)acetamide]
HepG-2 hepatoma cells
  selectivity index to HepG-2: 13.17
WISH normal cell line
  IC50: 106 µM
[1]
  IC50: 16.3 µM
[2]
  selectivity ratio at 24 h: 6.51
MDA breast cancer cells
  IC50: 14.3 µM
  selectivity index to MDA: 7.43
A549 lung cancer cells
  IC50: 11.6 µM
  selectivity index to A549: 9.18
VEGFR-2 kinase
  IC50: 0.241 ± 0.021 µM

## CC(=O)c1ccc(NC(=O)CN2CCN(c3nc4ccccc4nc3Cl)CC2)cc1 [Compound 10f, N-(4-acetylphenyl)-2-(4-(3-chloroquinoxalin-2-yl)piperazin-1-yl)acetamide]
WISH normal cell line
  IC50: 65.5 µM
[1]
  IC50: 28.4 µM
MDA breast cancer cells
  IC50: 16.1 µM
A549 lung cancer cells
  IC50: 10.3 µM

## O=C(CN1CCN(c2nc3ccccc3nc2Cl)CC1)Nc1ccc([N+](=O)[O-])cc1 [Compound 10g, 2-(4-(3-chloroquinoxalin-2-yl)piperazin-1-yl)-N-(4-nitrophenyl)acetamide]
WISH normal cell line
  IC50: 85 µM
[1]
  IC50: 15.9 µM
MDA breast cancer cells
  IC50: 10.5 µM
A549 lung cancer cells
  IC50: 8.36 µM
VEGFR-2 kinase
  IC50: 0.332 ± 0.028 µM

## O=C(CN1CCN(c2nc3ccccc3nc2Cl)CC1)NCc1ccccc1 [Compound 11, N-benzyl-2-(4-(3-chloroquinoxalin-2-yl)piperazin-1-yl)acetamide]
HepG-2 hepatoma cells
  selectivity index to HepG-2: 13.57
p53; HepG-2, 9.52 µM (IC50 value)
  increase in P53 expression compared to control: 3 fold
p53; HepG-2, 9.52 µM, control set to 1, mean ± SEM
  Protein Level (Normalized to β-Actin) P53: 3.07 ± 0.24
WISH normal cell line
  IC50: 129 µM
BAX/Bcl-2 ratio
  increase in BAX/Bcl-2 ratio compared to control: 4 fold
BAX/Bcl-2 ratio; control set to 1, mean ± SEM
  Protein Level (Normalized to β-Actin) BAX/Bcl-2 Ratio: 4.25 ± 0.47
[1]
  IC50: 12.5 µM
[2]
  selectivity ratio at 24 h: 10.4
HepG-2 cells [3]; HepG-2, 9.52 µM
  increase of early apoptosis rate compared to control: about 9 fold
  increase of late apoptosis compared to control: 3 fold
HepG-2 cells [3]; HepG-2, 9.52 µM, 48 h, control 0.11, mean ± SEM
  Necrosis: 0.17 ± 0.01
HepG-2 cells [3]; HepG-2, 9.52 µM, 48 h, control 0.13, mean ± SEM
  Apoptosis, Late: 0.38 ± 0.09
HepG-2 cells [3]; HepG-2, 9.52 µM, 48 h, control 4.75, mean ± SEM
  Apoptosis, Early: 43.60% and 43.60 ± 4.16 %
HepG-2 cells [3]; HepG-2, 9.52 µM, in words
  effect on HepG-2 necrosis: weak effect
HepG-2 cells [3]; Homo sapiens, HepG2, 48 h, read-out: Viable cells
  viability at 9.52 µM: 56 ± 4.19%
MDA breast cancer cells
  IC50: 11.5 µM
  selectivity index to MDA: 11.22
HepG-2 cells [4]; control 15.16%
  cell accumulation in the G2/M phase: 25.22%
HepG-2 cells [4]; control 20.14%
  cell accumulation rate at S phase: 46.10%
HepG-2 cells [4]; control 63.18%
  cell accumulation percentage in phase G1: 27.37%
BAX; in words
  BAX protein expression level compared to control: double increase
BAX; control set to 1, mean ± SEM
  Protein Level (Normalized to β-Actin) BAX: 2.16 ± 0.22
A549 lung cancer cells
  IC50: 10.6 µM
  selectivity index to A549: 12.18
VEGFR-2 kinase
  IC50: 0.19 µM and 0.192 µM
caspase-3
  increase in caspase-3 level compared to untreated cells: 2.3 fold
caspase-3; control set to 1, mean ± SEM
  Protein Level (Normalized to β-Actin) Caspases-3: 2.32 ± 0.11
Bcl-2; in words
  Bcl-2 expression level compared to control: decreased to half
Bcl-2; control set to 1, mean ± SEM
  Protein Level (Normalized to β-Actin) Bcl-2: 0.50 ± 0.03

## O=C(CN1CCN(c2nc3ccccc3[nH]c2=O)CC1)Nc1ccccc1 [Compound 13a, 2-(4-(3-oxo-3,4-dihydroquinoxalin-2-yl)piperazin-1-yl)-N-phenylacetamide]
WISH normal cell line
  IC50: 106 µM
[1]
  IC50: 13.2 µM
MDA breast cancer cells
  IC50: 17.9 µM
A549 lung cancer cells
  IC50: 11.2 µM
VEGFR-2 kinase
  IC50: 0.258 ± 0.023 µM

## COc1ccc(NC(=O)CN2CCN(c3nc4ccccc4[nH]c3=O)CC2)cc1 [Compound 13b, N-(4-methoxyphenyl)-2-(4-(3-oxo-3,4-dihydroquinoxalin-2-yl)piperazin-1-yl)acetamide]
HepG-2 hepatoma cells
  selectivity index to HepG-2: 12.35
  IC50: 8.83 µM
WISH normal cell line
  IC50: 109 µM
[1]
  IC50: 10.5 µM
[2]
  selectivity ratio at 24 h: 10.4
MDA breast cancer cells
  IC50: 14.7 µM
  selectivity index to MDA: 7.40
A549 lung cancer cells
  IC50: 11 µM
  selectivity index to A549: 9.94
VEGFR-2 kinase
  IC50: 0.471 ± 0.034 µM

## O=C(CN1CCN(c2nc3ccccc3[nH]c2=O)CC1)Nc1ccc(Cl)cc1 [Compound 13c, N-(4-chlorophenyl)-2-(4-(3-oxo-3,4-dihydroquinoxalin-2-yl)piperazin-1-yl)acetamide]
WISH normal cell line
  IC50: 42.1 µM
[1]
  IC50: 9.05 µM
MDA breast cancer cells
  IC50: 12.1 µM
A549 lung cancer cells
  IC50: 12.8 µM

## O=C(CN1CCN(c2nc3ccccc3[nH]c2=O)CC1)Nc1ccc(F)cc1 [Compound 13d, N-(4-fluorophenyl)-2-(4-(3-oxo-3,4-dihydroquinoxalin-2-yl)piperazin-1-yl)acetamide]
HepG-2 hepatoma cells
  IC50: 8.35 µM
WISH normal cell line
  IC50: 60.5 µM
[1]
  IC50: 13 µM
MDA breast cancer cells
  IC50: 14.4 µM
A549 lung cancer cells
  IC50: 13.4 µM
VEGFR-2 kinase
  IC50: 0.602 ± 0.048 µM

## Cc1ccc(NC(=O)CN2CCN(c3nc4ccccc4[nH]c3=O)CC2)cc1 [Compound 13e, 2-(4-(3-oxo-3,4-dihydroquinoxalin-2-yl)piperazin-1-yl)-N-(p-tolyl)acetamide]
WISH normal cell line
  IC50: 39.6 µM
[1]
  IC50: 14.3 µM
MDA breast cancer cells
  IC50: 18.5 µM
A549 lung cancer cells
  IC50: 12.6 µM

## CC(=O)c1ccc(NC(=O)CN2CCN(c3nc4ccccc4[nH]c3=O)CC2)cc1 [Compound 13f, N-(4-acetylphenyl)-2-(4-(3-oxo-3,4-dihydroquinoxalin-2-yl)piperazin-1-yl)acetamide]
HepG-2 hepatoma cells
  IC50: 8.4 µM
WISH normal cell line
  IC50: 54.8 µM
[1]
  IC50: 9.01 µM
MDA breast cancer cells
  IC50: 16.4 µM
A549 lung cancer cells
  IC50: 11.3 µM
VEGFR-2 kinase
  IC50: 0.465 ± 0.046 µM

## O=C(CN1CCN(c2nc3ccccc3[nH]c2=O)CC1)Nc1ccc([N+](=O)[O-])cc1 [Compound 13g, N-(4-nitrophenyl)-2-(4-(3-oxo-3,4-dihydroquinoxalin-2-yl)piperazin-1-yl)acetamide]
WISH normal cell line
  IC50: 38.6 µM
[1]
  IC50: 19.4 µM
MDA breast cancer cells
  IC50: 24.6 µM
A549 lung cancer cells
  IC50: 10.5 µM

## O=C(CN1CCN(c2nc3ccccc3[nH]c2=O)CC1)NCc1ccccc1 [Compound 14, N-benzyl-2-(4-(3-oxo-3,4-dihydroquinoxalin-2-yl)piperazin-1-yl)acetamide]
WISH normal cell line
  IC50: 35.7 µM
[1]
  IC50: 16.6 µM
MDA breast cancer cells
  IC50: 20 µM
A549 lung cancer cells
  IC50: 14.7 µM

## CNC(=O)c1cc(Oc2ccc(NC(=O)Nc3ccc(Cl)c(C(F)(F)F)c3)cc2)ccn1 [Sorafenib, reference compound]
[1]
  IC50: 9.25 µM
MDA breast cancer cells
  IC50: 10.8 µM
A549 lung cancer cells
  IC50: 14.1 µM
